Experimental data from different studies.
Each line is one published result; the experiments were not run side by side.
Target: Dual specificity mitogen-activated protein kinase kinase 5 (MAP2K5, Homo sapiens, UniProt Q13163)
One construct used (Q13163 1-448): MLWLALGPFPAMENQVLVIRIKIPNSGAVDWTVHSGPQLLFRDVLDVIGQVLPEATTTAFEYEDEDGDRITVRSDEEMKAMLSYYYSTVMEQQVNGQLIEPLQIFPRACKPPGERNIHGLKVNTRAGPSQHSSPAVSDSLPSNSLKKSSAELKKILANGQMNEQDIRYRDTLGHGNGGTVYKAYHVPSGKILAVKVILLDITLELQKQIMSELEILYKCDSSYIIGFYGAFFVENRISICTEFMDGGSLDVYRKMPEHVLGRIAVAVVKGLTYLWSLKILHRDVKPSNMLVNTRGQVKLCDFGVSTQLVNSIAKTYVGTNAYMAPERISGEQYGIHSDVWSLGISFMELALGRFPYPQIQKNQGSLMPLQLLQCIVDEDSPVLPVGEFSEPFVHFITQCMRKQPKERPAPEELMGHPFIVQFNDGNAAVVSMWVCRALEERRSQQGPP

For `Cc1cnn2ncc(-c3ccnc(N(C)C)n3)c2c1`, the remaining binding was 78% (binding; 1 µM).
For `CS(=O)(=O)N1CCCC(NC(=O)[C@H](CCC2CCCCC2)NC(=O)c2ccc(CNc3ncnc4c3nnn4-c3ccccc3)cc2)C1` (stereo partly shown), the remaining binding was 100% (cell-free assay; competition with immobilised ligand; 0.1 µM).
For `COc1cnc(Nc2cccc(S(N)(=O)=O)c2)nc1N1CCN(c2ccccc2)C(=O)C1`, the remaining binding was 67% (binding; competition with immobilised ligand; 1 µM).
With `C[C@@H](c1ccc(-n2cnc3c(N)ncnc32)cc1)N1CCc2nn(C)c(Cc3ccccc3)c2C1=O` the remaining binding was 40% (binding; competition with immobilised ligand; 0.1 µM).
`CC(=O)C1=C(C)N(c2cccc(C(F)(F)F)c2)C(=O)N[C@@H]1c1ccc(C#N)nc1` has a remaining binding of 100% (cell-free assay; competition with immobilised ligand; 1 µM).
`F[C@@H]1CCN(c2nccc(-c3cnn4ncccc34)n2)C1` has a remaining binding of 100% (binding; 1 µM).
With `O=C(Nc1c[nH]nc1C(=O)NC1CCNCC1)c1cc(F)cc(F)c1` the remaining binding was 100% (binding; competition with immobilised ligand; 1 µM).
The remaining binding of `C[C@@H]1CCN(c2nccc(-c3cnn4ncccc34)n2)C1` is reported as 71% (binding; 1 µM).
`NS(=O)(=O)c1cc(NC(=O)Cc2ccccc2)ccc1Oc1cccc(Cl)c1` gave a remaining binding of 88% (cell-free assay; competition with immobilised ligand; 1 µM).
The remaining binding of `Nc1ncc2c(n1)-c1c([nH]c3ccc(C#CC4CC4)cc13)CCCC2` is reported as 21% (binding; competition with immobilised ligand; 1 µM).
`COc1cnc(Nc2cccc(S(N)(=O)=O)c2)nc1N1CCN(c2ccccc2)CC1` gave a remaining binding of 84% (binding; competition with immobilised ligand; 1 µM).
The remaining binding of `C[C@@H]1CN(c2cc(-c3nn(C)c4ccc(OC5(C)CC5)cc34)ncn2)C[C@H](C)O1` is reported as 93% (cell-free assay; competition with immobilised ligand; 1 µM).
`O=C(NCCCN1CCOCC1)c1ccc(Nc2nccc(-c3cc4ccccc4s3)n2)cc1` gave a remaining binding of 36% (binding; competition with immobilised ligand; 1 µM).
`c1cncc(-c2cccc(Nc3nccc(NC4CCCCC4)n3)c2)c1` has a remaining binding of 23% (binding; competition with immobilised ligand; 10 µM).
With `CC1CCCN1c1nccc(-c2cnn3ncccc23)n1` (stereo not shown) the remaining binding was 100% (binding; 1 µM).
For `O=C(NCCCN1CCOCC1)c1ccc(Nc2ncc(Cl)c(-c3ccc(Cl)s3)n2)cc1`, the remaining binding was 6.9% (binding; competition with immobilised ligand; 1 µM).
With `N[C@@H]1CCN(c2nccc(-c3cnn4ncccc34)n2)C1` the remaining binding was 97% (binding; 1 µM).
`Cc1c[nH]c2nccc(Oc3c(F)cc(Nc4cc(Cl)nc(N)n4)cc3F)c12` has a remaining binding of 82% (cell-free assay; competition with immobilised ligand; 0.1 µM).
The remaining binding of `CN(C)c1nccc(-c2cnn3ncccc23)n1` is reported as 68% (binding; 1 µM).
`O=C(c1ccc(Nc2ncc(Cl)c(-c3cc4ccccc4s3)n2)cc1)N1CCC(N2CCCC2)CC1` has a remaining binding of 2.9% (binding; competition with immobilised ligand; 1 µM).
With `c1cnn2ncc(-c3ccnc(N4CCC45COC5)n3)c2c1` the remaining binding was 30% (binding; 1 µM).
With `Cc1noc([C@H]2C[C@@H](c3ccc(C(F)(F)F)cc3)CN(C(=O)N3CCS(=O)(=O)C3)C2)n1` the remaining binding was 78% (cell-free assay; competition with immobilised ligand; 1 µM).
